Source: ChEMBL document CHEMBL1121879, “In vitro activity of 2-alkyl-3-hydroxy-1,4-naphthoquinones against Theileria parva” (1981)
Values after ≈ are worked out from the molar mass of the structure shown.

Test system: Theileria parva
Test: In vitro concentration required to reduce the proportion of schizont infected cells in the culture to 50% of that of untreated control in the 48 hr incubation period
Assay type: functional
Details: read-out: ED50 (the source's name)
Procedure, shortened: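 T. parva-infected cell cultures were exposed to fourfold serial dilutions of each drug for 48 h, and the proportion of schizont-infected cells was compared with untreated controls. ED50 was expressed in mg/L, with at least two tests per compound.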

Row | EC50 [µg/mL] | Structure (SMILES)
1 | > 10 | O=C1C(=O)c2ccccc2C(O)=C1NC(=O)C1CCCCC1
2 | 0.06 (≈ 0.192 µM) | O=C1C(=O)c2ccccc2C(O)=C1CCCCC1CCCCC1
3 | 0.08 (≈ 0.281 µM) | O=C1C(=O)c2ccccc2C(O)=C1CCC1CCCCC1
4 | 0.06 (≈ 0.224 µM) | O=C1C(=O)c2ccccc2C(O)=C1C1CC2CCC1C2 (centres undefined)
5 | 0.03 (≈ 0.111 µM) | O=C1C(=O)c2ccccc2C(O)=C1CC1CCCCC1
6 | 10 (≈ 46.7 µM) | O=C1C(=O)c2ccccc2C(O)=C1C1CC1
7 | 6.5 (≈ 22.5 µM) | O=C1C(=O)c2ccccc2C(O)=C1SC1CCCCC1
8 | 1.5 (≈ 5.9 µM) | O=C1C(O)=C(C2C=CCCC2)C(=O)c2ccccc21 (centres undefined)
9 | > 10 | O=C1C(=O)c2ccccc2C(O)=C1CSC1CCCCC1
10 | 0.007 (≈ 0.0246 µM) | O=C1C(=O)c2ccccc2C(O)=C1C1CCCCCCC1
11 | 0.06 (≈ 0.201 µM) | O=C1C(=O)c2ccccc2C(O)=C1CCCC1CCCCC1
12 | 0.09 (≈ 0.264 µM) | O=C1C(=O)c2ccccc2C(O)=C1C1CCCCCCCCCCC1
13 | 6.8 (≈ 26.3 µM) | O=C1C(=O)c2ccccc2C(O)=C1C1CCCOC1 (centres undefined)
14 | 10 (≈ 43.8 µM) | O=C1C(=O)c2ccccc2C(O)=C1C1CCC1
15 | 3.7 (≈ 15.3 µM) | O=C1C(=O)c2ccccc2C(O)=C1C1CCCC1
16 | 0.01 (≈ 0.037 µM) | O=C1C(=O)c2ccccc2C(O)=C1C1CCCCCC1
17 | 0.006 (≈ 0.0234 µM) | O=C1C(O)=C(C2CCCCC2)C(=O)c2ccccc21 [PARVAQUONE]

Continued, compound first:

Row | Structure (SMILES) | EC50 [µg/mL]
18 | CCCCCCCCCCCCCCCCCC1=C(O)C(=O)c2ccccc2C1=O | 0.01 (≈ 0.0242 µM)
19 | NC1=C(CC2CCCCC2)C(=O)c2ccccc2C1=O | > 10
20 | O=C1C(Cl)=C(CC2CCCCC2)C(=O)c2ccccc21 | > 10
21 | CCCCCCCCCCCCCCC1=C(O)C(=O)c2ccccc2C1=O | 0.006 (≈ 0.0162 µM)
22 | CCCCCCCCCCCCC1=C(O)C(=O)c2ccccc2C1=O | 0.05 (≈ 0.146 µM)
23 | CC(=O)OC1=C(CC2CCCCC2)C(=O)c2ccccc2C1=O | 1 (≈ 3.2 µM)
24 | CCCCCCCCCCCCCC1=C(O)C(=O)c2ccccc2C1=O | 0.006 (≈ 0.0168 µM)
25 | O=C1C(O)=C(CCCCCCCCCCC2=C(O)C(=O)c3ccccc3C2=O)C(=O)c2ccccc21 | 10 (≈ 20.6 µM)
26 | O=C1C(=O)c2ccccc2C(O)=C1c1ccccc1 | > 10
27 | CCCCCCCCCCCCCCCCC1=C(O)C(=O)c2ccccc2C1=O | 0.01 (≈ 0.0251 µM)
28 | O=C1C(=O)c2ccccc2C(O)=C1CCCCCCCC1CCCCC1 | 0.05 (≈ 0.141 µM)
29 | COc1ccc2c(c1)C(=O)C(C1CCCCCC1)=C(O)C2=O | > 10
30 | CCCCCCCCCCCCCCCC1=C(O)C(=O)c2ccccc2C1=O | 0.01 (≈ 0.026 µM)
31 | O=C1C(O)=C(CCCCCC2=C(O)C(=O)c3ccccc3C2=O)C(=O)c2ccccc21 | > 10
32 | O=C1C(O)=C(NCC2CCCCC2)C(=O)c2ccccc21 | > 10
33 | O=C1C(O)=C(C2CCC(C3CCCCC3)CC2)C(=O)c2ccccc21 (centres undefined) | 0.006 (≈ 0.0177 µM)
34 | O=C1C(O)=C(CCCCCCCCC2=C(O)C(=O)c3ccccc3C2=O)C(=O)c2ccccc21 | 1 (≈ 2.18 µM)
35 | O=C1C(=O)c2ccccc2C(O)=C1CCCCCC1CCCCC1 | 0.03 (≈ 0.0919 µM)
36 | CCCCCCCCCC1=C(O)C(=O)c2ccccc2C1=O | 0.13 (≈ 0.433 µM)
37 | O=C1C(O)=C(CCCCCCC2=C(O)C(=O)c3ccccc3C2=O)C(=O)c2ccccc21 | > 10
38 | CCCCCC1=C(O)C(=O)c2ccccc2C1=O | 1 (≈ 4.09 µM)
39 | O=C1C(O)=C(CCCCCCCCC2CCCCC2)C(=O)c2ccccc21 [MENOCTONE] | 0.06 (≈ 0.163 µM)
